# Measurements gathered from unrelated publications.
# Compare with care: the assays were run in different laboratories.
# CDK9: Cyclin-dependent kinase 9 (CDK9, Homo sapiens, UniProt P50750)
# CDK9 with cyclin T1: Cyclin-dependent kinase 9, with cyclin T1 (CDK9, Homo sapiens, UniProt P50750)
Structure (SMILES),target,test,setting,quantity,value
Cc1nn(C)cc1-c1nc2c(N3CCN(Cc4ccc(Cl)cc4)CC3)c(Cl)cnc2[nH]1,CDK9,"binding, competition with immobilised ligand",1 µM,remaining binding,100%
O=c1[nH]c2ccccc2n1C1CCN(Cc2ccc(-c3[nH]c4cc5ncnc5cc4nc3-c3ccccc3)cc2)CC1,"Cyclin-dependent kinase 9, with cyclin K (CDK9, Homo sapiens, UniProt P50750)",cell-free assay,0.5 µM,remaining signal,108%
Nc1ncc(-c2nc(N3CCOCC3)nc(N3CCOCC3)n2)c(C(F)F)n1,CDK9,"binding, competition with immobilised ligand",10 µM,remaining binding,99%
Cn1cncc1[C@](O)(COc1ccc(C#N)cc1-c1ccc(OC(F)(F)F)cc1)c1ccc(C#N)cc1,CDK9,"cell-free assay, competition with immobilised ligand",1 µM,remaining binding,100%
Cn1cc(-c2cccc(N3CCc4c(sc5c4CC(C)(C)C5)C3=O)c2CO)cc(Nc2ccncn2)c1=O,CDK9 with cyclin T1,"enzyme activity, inhibitor",1 µM,inhibition,11%
C#Cc1n[nH]c2c(-c3cn(C(C)c4ccccn4)c(=O)[nH]c3=O)cc(F)cc12 (centres unmarked),CDK9 with cyclin T1,"enzyme activity, inhibitor",1 µM,inhibition,20.9%
N#CC1(c2ccccn2)CCN(Cc2cc(C(=O)O)c(=O)n3ccccc23)CC1,CDK9,"cell-free assay, competition with immobilised ligand",1 µM,remaining binding,99%
COc1ncccc1-c1cnn2ccc(N3CCN(C(=O)OC(C)C)CC3)nc12,CDK9,"binding, competition with immobilised ligand",1 µM,remaining binding,93%
